Assay results taken from ChEMBL document CHEMBL1629657, “In vitro antimicrobial activity of a new cephalosporin, ceftaroline, and determination of quality control ranges for MIC testing” (2009).

Tests used:
Format in all cases: functional
Staphylococcus [1] = test: Antimicrobial activity against methicillin-susceptible coagulase-negative Staphylococcus by broth microdilution method
In short: (§1)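 Clinical isolates were tested by CLSI broth microdilution in unsupplemented cation-adjusted Mueller-Hinton broth. The read-out was the MIC, reported as MIC90 (μg/ml) per species or phenotypic group. Ceftriaxone, levofloxacin and imipenem were run in parallel as comparators.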

Burkholderia cepacia = test: Antimicrobial activity against Burkholderia cepacia by broth microdilution method; in short: as §1
Enterococcus faecium [2] = test: Antimicrobial activity against vancomycin-susceptible Enterococcus faecium by broth microdilution method; in short: as §1
Salmonella sp. = test: Antimicrobial activity against Salmonella spp. by broth microdilution method; in short: as §1
Staphylococcus aureus [3] = test: Antimicrobial activity against vancomycin-resistant Staphylococcus aureus by broth microdilution method
In short: (§2)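 Isolates of the stated resistance phenotype were tested by CLSI broth microdilution in unsupplemented cation-adjusted Mueller-Hinton broth. Ceftaroline was compared with ceftriaxone, levofloxacin and imipenem. Activity was expressed as MICs (MIC90 in μg/ml).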

Streptococcus viridans = test: Antimicrobial activity against Streptococcus viridans group clinical isolate by broth microdilution method
In short: (§3)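 Streptococcal isolates were tested by CLSI broth microdilution in cation-adjusted Mueller-Hinton broth supplemented with 3% lysed horse blood. The read-out was the MIC, with MIC90 (μg/ml) reported per group. Ceftriaxone, levofloxacin and imipenem served as comparators.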

Streptococcus pneumoniae [4] = test: Antimicrobial activity against penicillin-resistant Streptococcus pneumoniae by broth microdilution method
In short: (§4)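 CLSI broth microdilution in cation-adjusted Mueller-Hinton broth with 3% lysed horse blood, against streptococcal clinical isolates of the stated phenotype. Ceftaroline was compared with ceftriaxone, levofloxacin and imipenem. Activity was expressed as MICs (MIC90 in μg/ml).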

Klebsiella pneumoniae [5] = test: Antimicrobial activity against ESBL-positive Klebsiella pneumoniae by broth microdilution method; in short: as §1
Listeria monocytogenes = test: Antimicrobial activity against Listeria monocytogenes by broth microdilution method; in short: as §1
Moraxella catarrhalis = test: Antimicrobial activity against Moraxella catarrhalis by broth microdilution method; in short: as §1
Streptococcus pyogenes [6] = test: Antimicrobial activity against macrolide-susceptible Streptococcus pyogenes by broth microdilution method; in short: as §4
Enterococcus faecalis [7] = test: Antimicrobial activity against Enterococcus faecalis by broth microdilution method; in short: as §1
Haemophilus influenzae [8] = test: Antimicrobial activity against beta-lactamase-negative ampicillin resistant Haemophilus influenzae by broth microdilution method
In short: (§5)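 CLSI broth microdilution in Haemophilus test medium (cation-adjusted Mueller-Hinton base) against clinical H. influenzae isolates of the stated phenotype. Ceftaroline was compared with ceftriaxone, levofloxacin and imipenem. Activity was expressed as MICs (MIC90 in μg/ml).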

Staphylococcus aureus [9] = test: Antimicrobial activity against vancomycin-intermediate Staphylococcus aureus by broth microdilution method; in short: as §1
Staphylococcus [10] = test: Antimicrobial activity against methicillin-resistant coagulase-negative Staphylococcus by broth microdilution method; in short: as §2
Providencia rettgeri = test: Antimicrobial activity against Proteus rettgeri by broth microdilution method; in short: as §1
Serratia marcescens = test: Antimicrobial activity against Serratia marcescens by broth microdilution method; in short: as §1
Enterococcus faecalis [11] = test: Antimicrobial activity against vancomycin-susceptible Enterococcus faecalis by broth microdilution method; in short: as §1
Pseudomonas aeruginosa [12] = test: Antimicrobial activity against multidrug resistant Pseudomonas aeruginosa by broth microdilution method; in short: as §2
Staphylococcus aureus [13] = test: Antimicrobial activity against methicillin-susceptible Staphylococcus aureus by broth microdilution method; in short: as §1
Enterococcus faecium [14] = test: Antimicrobial activity against Enterococcus faecium by broth microdilution method; in short: as §1
Streptococcus agalactiae = test: Antimicrobial activity against Streptococcus agalactiae by broth microdilution method; in short: as §3
Staphylococcus aureus [15] = test: Antimicrobial activity against methicillin-resistant Staphylococcus aureus by broth microdilution method; in short: as §2
Morganella morganii = test: Antimicrobial activity against Morganella morganii by broth microdilution method; in short: as §1
Streptococcus pneumoniae [16] = test: Antimicrobial activity against penicillin-susceptible Streptococcus pneumoniae by broth microdilution method; in short: as §3
Streptococcus pneumoniae [17] = test: Antimicrobial activity against penicillin-intermediate Streptococcus pneumoniae by broth microdilution method; in short: as §4
Klebsiella aerogenes = test: Antimicrobial activity against ESBL-negative Enterobacter aerogenes by broth microdilution method; in short: as §1
Klebsiella pneumoniae [18] = test: Antimicrobial activity against ESBL-negative Klebsiella pneumoniae by broth microdilution method; in short: as §1
Haemophilus influenzae [19] = test: Antimicrobial activity against beta-lactamase-positive Haemophilus influenzae by broth microdilution method
In short: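 H. influenzae isolates were tested by CLSI broth microdilution using Haemophilus test medium. The MIC was read and MIC90 (μg/ml) reported for the group. Ceftriaxone, levofloxacin and imipenem served as comparators.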

Streptococcus pyogenes [20] = test: Antimicrobial activity against macrolide-resistant Streptococcus pyogenes by broth microdilution method; in short: as §4
Providencia stuartii = test: Antimicrobial activity against Proteus stuartii by broth microdilution method; in short: as §1
Proteus vulgaris = test: Antimicrobial activity against Proteus vulgaris by broth microdilution method; in short: as §1
Streptococcus pneumoniae [21] = test: Antimicrobial activity against levofloxacin-resistant Streptococcus pneumoniae by broth microdilution method; in short: as §4
Shigella sp. = test: Antimicrobial activity against Shigella spp. by broth microdilution method; in short: as §1
Pseudomonas aeruginosa [22] = test: Antimicrobial activity against Pseudomonas aeruginosa by broth microdilution method; in short: as §1
Enterobacter cloacae = test: Antimicrobial activity against ESBL-negative Enterobacter cloacae by broth microdilution method; in short: as §1
[23] = tested on: Stenotrophomonas maltophilia; test: Antimicrobial activity against Stenotrophomonas maltophilia by broth microdilution method; in short: as §1
Corynebacterium jeikeium = test: Antimicrobial activity against Corynebacterium jeikeium by broth microdilution method; in short: as §1
Escherichia coli [24] = test: Antimicrobial activity against ESBL-positive Escherichia coli by broth microdilution method; in short: as §1
Proteus mirabilis = test: Antimicrobial activity against Proteus mirabilis by broth microdilution method; in short: as §1
Haemophilus influenzae [25] = test: Antimicrobial activity against beta-lactamase-negative Haemophilus influenzae by broth microdilution method; in short: as §5
Escherichia coli [26] = test: Antimicrobial activity against ESBL-negative Escherichia coli by broth microdilution method; in short: as §1

C[C@H]1COc2c(N3CCN(C)CC3)c(F)cc3c(=O)c(C(=O)O)cn1c23.C[C@H]1COc2c(N3CCN(C)CC3)c(F)cc3c(=O)c(C(=O)O)cn1c23.O [LEVOFLOXACIN]
MIC50 (Staphylococcus [1]): 0.25 µg/mL | MIC90 (Staphylococcus [1]): 16 µg/mL | MIC50 (Burkholderia cepacia): 1 µg/mL | MIC90 (Burkholderia cepacia): 32 µg/mL | MIC50 (Enterococcus faecium [2]): 2 µg/mL | MIC90 (Enterococcus faecium [2]): > 32 µg/mL | MIC (Salmonella sp.): 0.03 µg/mL | MIC50 (Salmonella sp.): 0.03 µg/mL | MIC90 (Salmonella sp.): 0.06 µg/mL | MIC (Staphylococcus aureus [3]): 16 µg/mL | MIC50 (Streptococcus viridans): 1 µg/mL | MIC90 (Streptococcus viridans): 2 µg/mL | MIC50 (Streptococcus pneumoniae [4]): 1 µg/mL | MIC90 (Streptococcus pneumoniae [4]): 1 µg/mL | MIC50 (Klebsiella pneumoniae [5]): 0.5 µg/mL | MIC90 (Klebsiella pneumoniae [5]): 8 µg/mL | MIC (Listeria monocytogenes): 1 µg/mL | MIC50 (Listeria monocytogenes): 1 µg/mL | MIC90 (Listeria monocytogenes): 1 µg/mL | MIC50 (Moraxella catarrhalis): 0.03 µg/mL | MIC90 (Moraxella catarrhalis): 0.03 µg/mL | MIC50 (Streptococcus pyogenes [6]): 0.5 µg/mL | MIC90 (Streptococcus pyogenes [6]): 2 µg/mL | MIC50 (Enterococcus faecalis [7]): 1 µg/mL | MIC90 (Enterococcus faecalis [7]): 32 µg/mL | MIC50 (Haemophilus influenzae [8]): 0.03 µg/mL | MIC90 (Haemophilus influenzae [8]): 0.06 µg/mL | MIC50 (Staphylococcus aureus [9]): 16 µg/mL | MIC90 (Staphylococcus aureus [9]): 32 µg/mL | MIC50 (Staphylococcus [10]): 8 µg/mL | MIC90 (Staphylococcus [10]): > 32 µg/mL | MIC50 (Providencia rettgeri): 0.12 µg/mL | MIC90 (Providencia rettgeri): > 32 µg/mL | MIC50 (Serratia marcescens): 0.12 µg/mL | MIC90 (Serratia marcescens): 0.25 µg/mL | MIC (Enterococcus faecalis [11]): 1 µg/mL | MIC50 (Enterococcus faecalis [11]): 1 µg/mL | MIC90 (Enterococcus faecalis [11]): > 32 µg/mL | MIC50 (Pseudomonas aeruginosa [12]): 32 µg/mL | MIC50 (Staphylococcus aureus [13]): 0.25 µg/mL | MIC90 (Staphylococcus aureus [13]): 8 µg/mL | MIC50 (Enterococcus faecium [14]): > 32 µg/mL | MIC90 (Enterococcus faecium [14]): > 32 µg/mL | MIC50 (Streptococcus agalactiae): 1 µg/mL | MIC90 (Streptococcus agalactiae): 1 µg/mL | MIC50 (Staphylococcus aureus [15]): 8 µg/mL | MIC90 (Staphylococcus aureus [15]): > 32 µg/mL | MIC50 (Morganella morganii): 0.06 µg/mL | MIC90 (Morganella morganii): 8 µg/mL | MIC50 (Streptococcus pneumoniae [16]): 1 µg/mL | MIC90 (Streptococcus pneumoniae [16]): 2 µg/mL | MIC50 (Streptococcus pneumoniae [17]): 1 µg/mL | MIC90 (Streptococcus pneumoniae [17]): 1 µg/mL | MIC50 (Klebsiella aerogenes): 0.06 µg/mL | MIC90 (Klebsiella aerogenes): 0.5 µg/mL | MIC50 (Klebsiella pneumoniae [18]): 0.06 µg/mL | MIC90 (Klebsiella pneumoniae [18]): 0.5 µg/mL | MIC50 (Haemophilus influenzae [19]): 0.03 µg/mL | MIC90 (Haemophilus influenzae [19]): 0.03 µg/mL | MIC (Streptococcus pyogenes [20]): 0.5 µg/mL | MIC50 (Streptococcus pyogenes [20]): 0.5 µg/mL | MIC90 (Streptococcus pyogenes [20]): 0.5 µg/mL | MIC50 (Providencia stuartii): 0.12 µg/mL | MIC90 (Providencia stuartii): > 32 µg/mL | MIC50 (Proteus vulgaris): 0.03 µg/mL | MIC90 (Proteus vulgaris): 0.06 µg/mL | MIC50 (Streptococcus pneumoniae [21]): 16 µg/mL | MIC90 (Streptococcus pneumoniae [21]): > 32 µg/mL | MIC50 (Shigella sp.): 0.03 µg/mL | MIC90 (Shigella sp.): 0.06 µg/mL | MIC50 (Pseudomonas aeruginosa [22]): 2 µg/mL | MIC90 (Pseudomonas aeruginosa [22]): > 32 µg/mL | MIC50 (Enterobacter cloacae): 0.03 µg/mL | MIC90 (Enterobacter cloacae): 0.06 µg/mL | MIC50 [23]: 1 µg/mL | MIC90 [23]: 16 µg/mL | MIC50 (Corynebacterium jeikeium): > 32 µg/mL | MIC90 (Corynebacterium jeikeium): > 32 µg/mL | MIC50 (Escherichia coli [24]): 0.25 µg/mL | MIC90 (Escherichia coli [24]): 32 µg/mL | MIC (Proteus mirabilis): 0.03 µg/mL | MIC50 (Proteus mirabilis): 0.03 µg/mL | MIC90 (Proteus mirabilis): 0.25 µg/mL | MIC50 (Haemophilus influenzae [25]): 0.03 µg/mL | MIC90 (Haemophilus influenzae [25]): 0.03 µg/mL | MIC50 (Escherichia coli [26]): 0.03 µg/mL | MIC90 (Escherichia coli [26]): 0.25 µg/mL
